How the values were obtained:
K562 [1] = assay: Antiproliferative activity against human K562 cells at 10 uM after 48 hrs by trypan blue assay; type: functional; details: K562, 48 h, read-out: GI
K562 [2] = assay: Growth inhibition of human K562 cells after 48 hrs by trypan blue assay; type: functional, cell-based; details: K562, 48 h
CCRF-CEM = assay: Growth inhibition of human CCRF-CEM cells after 48 hrs by SRB assay; type: functional
Outline: (§1)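 NCI DTP panel cells grown in RPMI 1640 with 5% FBS and 2 mM L-glutamine, preincubated 24 h, then given five concentrations (10-fold or ½-log dilutions from DMSO stock) for 48 h at 37 °C. Cells fixed with TCA, stained with SRB, absorbance read at 515 nm, with time-zero plates as reference.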

HL-60 = assay: Growth inhibition of human HL60 cells after 48 hrs by SRB assay; type: functional; details: HL-60, 48 h; outline: as §1
K562 [3] = assay: Growth inhibition of human K562 cells after 48 hrs by SRB assay; type: functional; details: K562, 48 h; outline: as §1
MOLT-4 = assay: Growth inhibition of human MOLT4 cells after 48 hrs by SRB assay; type: functional; details: MOLT-4, 48 h; outline: as §1
RPMI-8226 = assay: Growth inhibition of human RPMI8226 cells after 48 hrs by SRB assay; type: functional; details: RPMI-8226, 48 h; outline: as §1
A549 = assay: Growth inhibition of human A549 cells after 48 hrs by SRB assay; type: functional; details: A549, 48 h; outline: as §1
EKVX = assay: Growth inhibition of human EKVX cells after 48 hrs by SRB assay; type: functional; outline: as §1
HOP-62 = assay: Growth inhibition of human HOP62 cells after 48 hrs by SRB assay; type: functional; details: HOP-62, 48 h; outline: as §1
HOP-92 = assay: Growth inhibition of human HOP92 cells after 48 hrs by SRB assay; type: functional; details: HOP-92, 48 h; outline: as §1
NCI-H226 = assay: Growth inhibition of human NCI-H226 cells after 48 hrs by SRB assay; type: functional; details: NCI-H226, 48 h; outline: as §1
NCI-H23 = assay: Growth inhibition of human NCI-H23 cells after 48 hrs by SRB assay; type: functional; details: NCI-H23, 48 h; outline: as §1
NCI-H460 = assay: Growth inhibition of human NCI-H460 cells after 48 hrs by SRB assay; type: functional; details: NCI-H460, 48 h; outline: as §1
COLO 205 = assay: Growth inhibition of human COLO205 cells after 48 hrs by SRB assay; type: functional; details: COLO 205, 48 h; outline: as §1
HCT-116 = assay: Growth inhibition of human HCT116 cells after 48 hrs by SRB assay; type: functional; details: HCT-116, 48 h; outline: as §1
HCT-15 = assay: Growth inhibition of human HCT15 cells after 48 hrs by SRB assay; type: functional; details: HCT-15, 48 h; outline: as §1
HT-29 = assay: Growth inhibition of human HT-29 cells after 48 hrs by SRB assay; type: functional; details: HT-29, 48 h; outline: as §1
KM12 = assay: Growth inhibition of human KM12 cells after 48 hrs by SRB assay; type: functional; details: KM12, 48 h; outline: as §1
SW-620 = assay: Growth inhibition of human SW620 cells after 48 hrs by SRB assay; type: functional; details: SW-620, 48 h
Outline: (§2)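 Run by the NCI Developmental Therapeutics Program: cells in RPMI 1640 with 5% FBS and 2 mM L-glutamine, plated at 5000–40,000 cells/well and grown 24 h before dosing. Drug (DMSO stock) given at five concentrations for 48 h at 37 °C, 5% CO2. Adherent cells fixed with cold TCA, stained with 0.4% SRB and read at 515 nm. GI50, TGI and LC50 taken from the time-zero, control and treated absorbances.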

SF-268 = assay: Growth inhibition of human SF268 cells after 48 hrs by SRB assay; type: functional; details: SF-268, 48 h; outline: as §1
SF-295 = assay: Growth inhibition of human SF295 cells after 48 hrs by SRB assay; type: functional; details: SF-295, 48 h; outline: as §1
SF-539 = assay: Growth inhibition of human SF539 cells after 48 hrs by SRB assay; type: functional; details: SF-539, 48 h; outline: as §1
SNB-19 = assay: Growth inhibition of human SNB19 cells after 48 hrs by SRB assay; type: functional; details: SNB-19, 48 h; outline: as §2
SNB-75 = assay: Growth inhibition of human SNB75 cells after 48 hrs by SRB assay; type: functional; details: SNB-75, 48 h; outline: as §2
U-251 = assay: Growth inhibition of human U251 cells after 48 hrs by SRB assay; type: functional; details: U-251, 48 h; outline: as §2
LOX IMVI = assay: Growth inhibition of human LOXIMVI cells after 48 hrs by SRB assay; type: functional; outline: as §1
Malme-3M = assay: Growth inhibition of human MALME-3M cells after 48 hrs by SRB assay; type: functional; outline: as §1
M14 = assay: Growth inhibition of human M14 cells after 48 hrs by SRB assay; type: functional; details: M14, 48 h; outline: as §1
MDA-MB-435 = assay: Growth inhibition of human MDA-MB-435 cells after 48 hrs by SRB assay; type: functional; details: MDA-MB-435, 48 h; outline: as §1
SK-MEL-28 = assay: Growth inhibition of human SK-MEL-28 cells after 48 hrs by SRB assay; type: functional; details: SK-MEL-28, 48 h; outline: as §2
SK-MEL-5 = assay: Growth inhibition of human SK-MEL-5 cells after 48 hrs by SRB assay; type: functional; details: SK-MEL-5, 48 h; outline: as §2
UACC-62 = assay: Growth inhibition of human UACC62 cells after 48 hrs by SRB assay; type: functional; details: UACC-62, 48 h; outline: as §2
OVCAR-3 = assay: Growth inhibition of human OVCAR3 cells after 48 hrs by SRB assay; type: functional; details: OVCAR-3, 48 h; outline: as §1
OVCAR-5 = assay: Growth inhibition of human OVCAR5 cells after 48 hrs by SRB assay; type: functional; details: OVCAR-5, 48 h; outline: as §1
NCI/ADR-RES = assay: Growth inhibition of human NCI/ADR-RES cells after 48 hrs by SRB assay; type: functional; outline: as §1
SK-OV-3 = assay: Growth inhibition of human SKOV3 cells after 48 hrs by SRB assay; type: functional; details: SK-OV-3, 48 h; outline: as §2
786-0 = assay: Growth inhibition of human 786-0 cells after 48 hrs by SRB assay; type: functional; details: 786-0, 48 h; outline: as §1
A498 = assay: Growth inhibition of human A498 cells after 48 hrs by SRB assay; type: functional; details: A498, 48 h; outline: as §1
ACHN = assay: Growth inhibition of human ACHN cells after 48 hrs by SRB assay; type: functional; outline: as §1
CAKI-1 = assay: Growth inhibition of human Caki1 cells after 48 hrs by SRB assay; type: functional; details: CAKI-1, 48 h; outline: as §1
RXF 393 = assay: Growth inhibition of human RXF393 cells after 48 hrs by SRB assay; type: functional; details: RXF 393, 48 h; outline: as §1
SN12C = assay: Growth inhibition of human SN12C cells after 48 hrs by SRB assay; type: functional; outline: as §2
TK-10 = assay: Growth inhibition of human TK10 cells after 48 hrs by SRB assay; type: functional; details: TK-10, 48 h; outline: as §2
UO-31 = assay: Growth inhibition of human UO31 cells after 48 hrs by SRB assay; type: functional; details: UO-31, 48 h; outline: as §2
PC-3 = assay: Growth inhibition of human PC3 cells after 48 hrs by SRB assay; type: functional; details: PC-3, 48 h; outline: as §1
DU-145 = assay: Growth inhibition of human DU145 cells after 48 hrs by SRB assay; type: functional; details: DU-145, 48 h; outline: as §1
MCF7 = assay: Growth inhibition of human MCF7 cells after 48 hrs by SRB assay; type: functional; details: MCF7, 48 h; outline: as §1
MDA-MB-231 = assay: Growth inhibition of human MDA-MB-231 cells after 48 hrs by SRB assay; type: functional; details: MDA-MB-231, 48 h; outline: as §1
[4] = Growth inhibition of human Hs 578T cells after 48 hrs by SRB assay; type: functional; outline: as §1
BT-549 = assay: Growth inhibition of human BT549 cells after 48 hrs by SRB assay; type: functional; details: BT-549, 48 h; outline: as §1
T47D = assay: Growth inhibition of human T47D cells after 48 hrs by SRB assay; type: functional; outline: as §2
MDA-MB-468 = assay: Growth inhibition of human MDA-MB-468 cells after 48 hrs by SRB assay; type: functional; details: MDA-MB-468, 48 h; outline: as §1

Work on `NC(=O)c1cc(Br)ccc1NC(=O)/C=C/c1ccccc1` yielded an inhibition of growth at 10 µM (K562 [1]) of 62.4%, an IC50 (K562 [2]) of 5 µM and a GI50 (CCRF-CEM) of 429 nM. The GI50 (HL-60) was 346 nM, the GI50 (K562 [3]) was 415 nM and the GI50 (MOLT-4) was 1860 nM. For the same molecule, the GI50 (RPMI-8226) was 1030 nM, the GI50 (A549) was 1020 nM and the GI50 (EKVX) was 2410 nM. For the same molecule, the GI50 (HOP-62) was 1510 nM, the GI50 (HOP-92) was 1960 nM and the GI50 (NCI-H226) was 2610 nM. It also gave a GI50 (NCI-H23) of 1090 nM, a GI50 (NCI-H460) of 662 nM and a GI50 (COLO 205) of 917 nM. For the same molecule, the GI50 (HCT-116) was 663 nM, the GI50 (HCT-15) was 1040 nM and the GI50 (HT-29) was 527 nM. It also gave a GI50 (KM12) of 739 nM, a GI50 (SW-620) of 705 nM and a GI50 (SF-268) of 1830 nM. The GI50 (SF-295) was 625 nM, the GI50 (SF-539) was 819 nM and the GI50 (SNB-19) was 2000 nM. The GI50 (SNB-75) was 2070 nM, the GI50 (U-251) was 887 nM and the GI50 (LOX IMVI) was 3.27 µM. The GI50 (Malme-3M) was 1210 nM, the GI50 (M14) was 482 nM and the GI50 (MDA-MB-435) was 231 nM. For the same molecule, the GI50 (SK-MEL-28) was 839 nM, the GI50 (SK-MEL-5) was 435 nM and the GI50 (UACC-62) was 782 nM. The GI50 (OVCAR-3) was 349 nM, the GI50 (OVCAR-5) was 2920 nM and the GI50 (NCI/ADR-RES) was 400 nM. For the same molecule, the GI50 (SK-OV-3) was 1410 nM, the GI50 (786-0) was 1760 nM and the GI50 (A498) was 1700 nM. The GI50 (ACHN) was 3.36 µM, the GI50 (CAKI-1) was 1340 nM and the GI50 (RXF 393) was 444 nM. For the same molecule, the GI50 (SN12C) was 2960 nM, the GI50 (TK-10) was 2670 nM and the GI50 (UO-31) was 1850 nM. For the same molecule, the GI50 (PC-3) was 684 nM, the GI50 (DU-145) was 935 nM and the GI50 (MCF7) was 569 nM. It also gave a GI50 (MDA-MB-231) of 2190 nM, a GI50 [4] of 624 nM and a GI50 (BT-549) of 1410 nM. It also gave a GI50 (T47D) of 1570 nM and a GI50 (MDA-MB-468) of 279 nM.

Reference: ChEMBL document CHEMBL1795311, “Synthesis, antiproliferative activity, and mechanism of action of a series of 2-{[(2E)-3-phenylprop-2-enoyl]amino}benzamides” (Eur J Med Chem, 2011)
